From ChEMBL document CHEMBL2062469, “1-(2-Mercaptobenzenesulfonyl)-3-hydroxyguanidines--novel potent antiproliferatives, synthesis and in vitro biological activity” (2012)

How the values were obtained:
Type in all cases: functional
NCI-H460 = assay: Cytostatic activity against human NCI-H460 cells
Outline: (§1)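 NCI-60 human tumor cell line screen run by the US National Cancer Institute under the NIH Developmental Therapeutics Program protocol. A single-dose prescreen at 10 µM came first. Selected compounds then went into the 5-dose assay. Cytostatic activity is reported as GI50 (µM).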

OVCAR-3 = assay: Cytostatic activity against human OVCAR3 cells; outline: as §1
UACC-62 = assay: Cytostatic activity against human UACC62 cells
Outline: (§2)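 Human tumour cell lines from the NCI-60 panel, tested at the US National Cancer Institute under the NIH Developmental Therapeutics Program protocol. A single-dose prescreen at 10 µM came first. Selected compounds then went to a 5-dose assay, which gave GI50 and TGI values in µM.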

UO-31 = assay: Cytostatic activity against human UO31 cells; outline: as §2
M14 = assay: Cytostatic activity against human M14 cells; outline: as §1
Hs-578T = assay: Cytostatic activity against human Hs 578T cells; outline: as §1
SNB-75 = assay: Cytostatic activity against human SNB75 cells; outline: as §2
HT-29 = assay: Cytostatic activity against human HT-29 cells; outline: as §1
SF-268 = assay: Cytostatic activity against human SF268 cells; outline: as §1
Malme-3M = assay: Cytostatic activity against human MALME-3M cells; outline: as §1
UACC-257 = assay: Cytostatic activity against human UACC257 cells; outline: as §2
NCI-H522 = assay: Cytostatic activity against human NCI-H522 cells; outline: as §1
IGROV-1 = assay: Cytostatic activity against human IGROV1 cells; outline: as §1
MDA-MB-231 = assay: Cytostatic activity against human MDA-MB-231/ATCC cells; outline: as §1
MDA-MB-435 = assay: Cytostatic activity against human MDA-MB-435 cells; outline: as §1
U-251 = assay: Cytostatic activity against human U251 cells; outline: as §2

GI50 (NCI-H460) [µM] | GI50 (OVCAR-3) [µM] | GI50 (HT-29) [µM] | GI50 (NCI-H522) [µM] | GI50 (MDA-MB-231) [µM] | GI50 (MDA-MB-435) [µM] | GI50 (U-251) [µM] | SMILES | GI50 (UACC-62) [µM] | GI50 (UO-31) [µM] | GI50 (M14) [µM] | GI50 (Hs-578T) [µM] | GI50 (SNB-75) [µM] | GI50 (SF-268) [µM] | GI50 (Malme-3M) [µM] | GI50 (UACC-257) [µM] | GI50 (IGROV-1) [µM]
4.37 | 4.79 | 7.24 | 3.8 |  |  |  | COc1cc(CSc2cc(Cl)c(-c3nc(-c4ccccc4)no3)cc2S(=O)(=O)NC(=N)NO)cc(OC)c1OC | 3.09 | 4.47 | 6.61 | 7.41 | 3.98 | 6.92 | 13.5 | 13.2 | 5.62
2.34 | 1.62 | 2.29 | 1.86 | 5.13 | 2.63 | 10.7 | N=C(NO)NS(=O)(=O)c1cc(-c2nnc(-c3ccc(Cl)cc3)s2)c(Cl)cc1SCc1ccc2c(c1)OCO2 | 2.14 | 3.72 | 2.14 | 2.4 | 1.78 | 2.04 | 2.24 | 3.55 | 3.47
2.24 | 1.91 | 2.95 | 2.14 |  |  |  | COc1cc(CSc2cc(Cl)c(-c3nc(-c4ccc(Cl)cc4)no3)cc2S(=O)(=O)NC(=N)NO)cc(OC)c1OC | 1.95 | 3.16 | 2.19 | 4.17 | 2.95 | 2.95 | 7.76 | 9.33 | 3.8
3.24 | 2.19 | 4.17 | 2.04 |  |  |  | COc1cc(CSc2cc(Cl)c(-c3nnc(-c4ccccc4)s3)cc2S(=O)(=O)NC(=N)NO)cc(OC)c1OC | 3.24 | 3.98 | 4.07 | 3.31 | 1.86 | 2.4 | 3.09 | 6.03 | 3.72
 |  |  |  | 2.34 | 2 | 1.95 | N=C(NO)NS(=O)(=O)c1cc(-c2nc(-c3ccccc3)cs2)c(Cl)cc1SCc1ccc2c(c1)OCO2 | 2.14 |  |  |  |  | 1.86 |  |  | 2.82
